In the library only some 10% were active in any assay of this set; here they are far more common.
WT yeast gro inh = growth inhibition of WT strain, primary screen, mitochondrial fusion inhibitor project, WT and mutant strains, chemical genetic; mitochondrial fusion phenotypic screen; inhibition, % at 10 µM; AID 1362, 2008; 2.1% of 190,000 active; in the data active = inhibition above about 58%; tested in S. cerevisiae
L major viab = Leishmania major promastigote growth inhibition, primary screen; 9% of 200,000 active; Leishmania major promastigotes, resazurin fluorescence viability; inhibition, % at 10 µM; in the data active = inhibition above about 50%;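 note: promastigotes grown with compound for 44 hours at 28 °C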
Diaph act CS = compounds boosting diaphorase resazurin reduction – biochemical, uHTS, resorufin fluorescence, counter-screen for diaphorase-coupled primary assays, primary screen; Diaphorase/resazurin coupled assay, 16 min; hits give high values; 1 = vehicle wells, 0 = NADH-free wells; activation factor at 20 µM; 0.005% of 190,000 active;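 active = diaphorase activity raised at least twofold by the compound at 20 µM; inactive = activation factor below 2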
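Measured by – red resorufin fluorescence at 544/590 nm excitation/emission · Test system – Clostridium kluyveri diaphorase, purified enzyme · Incubation – reaction time 16 min, room temperature · Buffer or medium – 50 mM HEPES pH 7.4 with 4.542 mM MgCl2, 0.005% Tween 20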
PMI act satM6P = human PMI activators, high substrate, primary screen, biochemical, fluorescence intensity, near-saturating mannose 6-phosphate; Mannose-6-phosphate isomerase (Homo sapiens), P34949; coupled PMI enzyme assay, resazurin fluorescence, 20 min; hits give high values; 1 = untreated enzyme, 0 = substrate-free blank; activation factor at 20 µM; 0.34% of 190,000 active; AID 1216, 2008;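 active = activation factor of 2 or more at 20 µM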
Target sequence (P34949 whole entry, looked up): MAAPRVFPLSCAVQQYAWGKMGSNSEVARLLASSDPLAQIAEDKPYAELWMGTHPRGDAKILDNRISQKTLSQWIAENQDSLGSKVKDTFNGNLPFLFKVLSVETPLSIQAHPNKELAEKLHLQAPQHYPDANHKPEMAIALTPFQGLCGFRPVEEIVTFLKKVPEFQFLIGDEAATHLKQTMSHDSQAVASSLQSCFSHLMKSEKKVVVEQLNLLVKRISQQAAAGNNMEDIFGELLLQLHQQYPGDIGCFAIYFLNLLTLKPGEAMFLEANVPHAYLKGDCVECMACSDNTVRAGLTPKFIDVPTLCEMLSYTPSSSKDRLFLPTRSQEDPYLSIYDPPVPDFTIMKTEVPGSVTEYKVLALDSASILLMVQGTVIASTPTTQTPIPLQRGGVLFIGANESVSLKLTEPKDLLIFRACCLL
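Test system: Human PMI in coupled enzyme assay | Input: 15 ng/mL PMI | Medium: HEPES-buffered pH 7.4 with magnesium and detergent | Compound: One concentration, 20 µM, in 1% DMSO | Incubation: Enzyme reaction with compound 20 min at room temperature | Detection: Diaphorase-driven resazurin-to-resorufin fluorescence, excitation 544, emission 590 nm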
PMI act = activators of human PMI, primary screen, biochemical, fluorescence intensity, near-Km mannose 6-phosphate; Mannose-6-phosphate isomerase (Homo sapiens), P34949; 0.005% of 190,000 active; activation factor at 20 µM; AID 1214, 2008; purified human PMI, coupled resazurin fluorescence, 20 min; hits give high values; 1 = vehicle control, 0 substrate-free wells;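 active = activation factor of 2 or more at 20 µM, relative to plate controls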
Active calls of the source: *; / = no result shown.

SMILES	WT yeast gro inh	L major viab	Diaph act CS	PMI act satM6P	PMI act
CNC(=O)C1=C(C)n2c(nc3ccccc32)NC1c1ccc(OC)cc1 (stereo not drawn)	15	-1	0.9	1	1
Cc1cc(-c2ccccc2)nc2cc(C(=O)N(Cc3ccccc3)Cc3ccccc3)nn12	75*	53*	0.7	0.9	0.9
CCOC(=O)c1ccc(Oc2nc(NC)nc(Nc3ccccc3)n2)cc1	-1	97*	0.9	1	0.9
Cc1nc(CNS(=O)(=O)c2ccc3ccccc3c2)cs1	2	-9	0.8	1	1
Cc1ccc(-c2csc3ncnc(N4CCN(C(=O)c5ccccc5)CC4)c23)cc1	-14	45	0.9	1	1
COc1cccc(Oc2ccc(C(F)(F)F)cc2N)c1	24	-3	0.9	0.9	0.8
C=CCN(CC=C)CCOc1cccc2ccccc12	2	62*	0.8	0.9	1
CCCOc1ccc(S(=O)(=O)NCCN2CCOCC2)c2ccccc12	5	66*	0.9	1	0.9
O=C(/C=C/c1ccc(S(=O)(=O)NCc2ccco2)cc1)NCc1cccc(Cl)c1	-3	94*	0.9	0.9	1
CCC(=O)Nc1ccc2ccccc2c1	-21	-8	0.9	0.9	0.9
O=C(CCc1nc2ccccc2s1)OCc1ccccc1	-15	56*	0.9	1	1
CCc1c(C)nc(SCC(=O)N2CCCCC2C)[nH]c1=O (stereo not drawn)	2	-8	1	1	1
Cc1nc(SCc2ccc(Cl)cc2)ncc1C(=O)O	9	-6	0.9	0.9	1
COCCCNC(=O)C1CCC(CNS(=O)(=O)c2ccc(Cl)cc2)CC1 (stereo not drawn)	-13	2	1.1	1.1	1.1
COc1cccc(OCCCN2CCCCC2)c1	16	96*	0.9	1	0.9
OC(CSc1c(Cl)cccc1Cl)CN1CCN(c2ccccc2F)CC1 (stereo not drawn)	66*	17	0.8	0.8	0.8
O=C(COc1ccc(Cl)cc1)NCc1cn2cc(Cl)ccc2n1	-5	-4	1	1.1	1.1
C/C(=N/NC(=O)c1ccoc1C)c1ccc(NC(=O)c2ccncc2)cc1	-11	6	0.9	1.4	1.4
COc1cc(NC(=O)CSc2ncnc3scc(-c4ccccc4)c23)c(C(=O)O)cc1OC	-1	-12	0.6	1.1	1.1
CC(=O)c1sc2nc(-c3cccs3)ccc2c1N	-5	-8	0.9	2.1*	1.7
Cc1cc(C)n(-c2nc3ccccc3c3nc(C)nn23)n1	9	-5	0.9	1	1
COc1ccc(C(=O)N/N=C/c2ccc3cccc(OCc4ccccc4)c3n2)cc1	32	65*	0.8	0.8	1
O=C(O)c1cc(N2C(=O)C3CC=CCC3C2=O)ccc1NCc1cccnc1 (stereo not drawn)	-4	-3	0.9	1	1
CCc1cc(-c2n[nH]c(=S)n2-c2cccc(C)c2)cs1	61*	-12	0.9	1	0.9
CCOC(=O)N1CCN(CC(O)COc2ccc(OC)cc2C(C)(C)C)CC1 (stereo not drawn)	6	59*	0.9	1	1.1
SMILES	WT yeast gro inh	L major viab	Diaph act CS	PMI act satM6P	PMI act
c1ccc(-c2nc(N3CCOCC3)c3ccccc3n2)nc1	10	99*	1.1	0.8	0.8
COc1ccc(C(NC(C)=O)c2ccc3cccnc3c2O)c(OC)c1 (stereo not drawn)	1	/	0.7	0.6	1
COc1cc(C(=O)OC(C)C(=O)Nc2ccc3c(c2)OCO3)ccc1OCc1c(C)noc1C (stereo not drawn)	13	-1	0.9	1	1
O=C(NC1CCCC1)c1cccc(NC(=O)c2ccco2)c1	-20	86*	1.1	1.2	1.1
CN(C)CC/C=C1/c2cc(F)ccc2CSc2ccc(F)cc21	6	99*	0.9	1	1
CCc1nnc(NC(=O)C2CCCN2S(=O)(=O)c2ccc(C)cc2)s1 (stereo not drawn)	1	5	1	1	1
O=C(O)c1cccc(NC(=S)NC(NC(=O)c2ccccc2[N+](=O)[O-])C(Cl)(Cl)Cl)c1 (stereo not drawn)	0	-5	0.9	1.1	1.2
c1cncc(C(c2nnnn2C2CCCC2)N2CCN(Cc3ccc4c(c3)OCO4)CC2)c1 (stereo not drawn)	-13	91*	0.9	1	1
CC(C)(C)c1ccc(-c2nnc(SCCC#N)n2C2CCCC2)cc1	66*	5	0.8	0.8	0.8
O=C(Cn1cnc2ccccc2c1=O)Nc1ccc(N2CCOCC2)cc1	-14	-16	1	0.9	1
O=C(c1ccccc1)c1ccc(N2CCOCC2)c(NC(=O)c2ccco2)c1	-11	64*	0.9	0.9	1
COCCNC(=O)CNC(=O)c1nn(-c2ccc(OC)c(Cl)c2)c(=O)c2ccccc12	1	-3	0.9	1	0.9
CC1(C)CC(=O)C2=C(C1)OC(/N=C/N1CCOCC1)=C(C#N)C2c1ccccc1 (stereo not drawn)	-1	18	1	0.9	1.2
Clc1ccc2c(N/N=C/c3cccc(Br)c3)ccnc2c1	99*	100*	1	1.1	1.1
O=S(=O)(Nc1nc2ccccc2nc1Nc1ccc2c(c1)OCO2)c1ccc(F)cc1	8	1	0.8	0.9	1
CCCC(=O)Nc1cc(OC)c(OC)cc1C(=O)O	0	-4	0.9	1	0.9
CC1=NN(C(=O)c2cccc(Cn3nc(C)c([N+](=O)[O-])c3C)c2)C(O)(C(F)(F)F)C1 (stereo not drawn)	-6	-10	1.1	1.2	1.1
O=C1CSC(c2cn(-c3ccccc3)nc2-c2ccc3c(c2)OCCO3)N1CCN1CCOCC1 (stereo not drawn)	-9	-3	0.8	0.9	0.9
CCOC(=O)CC(=O)CSc1nc2ccccc2c(=O)n1-c1ccc(C(=O)NCCOC)cc1	-41	-8	1	1	1
O=[N+]([O-])c1ccc(Oc2c(F)c(F)nc(N3CCCC3)c2F)cc1	8	-5	0.9	1	0.9
Oc1ccc(N2CCN(C(c3cccs3)c3nnnn3CCc3ccccc3)CC2)cc1 (stereo not drawn)	2	100*	0.7	0.7	0.8
COc1cccc(C(=O)Nc2cc(NC(=O)c3ccco3)ccc2OC)c1	2	2	0.8	0.9	0.9
COc1ccc(-c2nc(-c3ccccc3)[nH]c(=O)c2C#N)cc1	80*	-11	0.9	1	0.9
